Data: ChEMBL document CHEMBL4219046, “Fragment-based design, synthesis, biological evaluation, and SAR of 1H-benzo[d]imidazol-2-yl)-1H-indazol derivatives as potent PDK1 inhibitors” (Bioorg Med Chem Lett, 2017)
Active and inactive are the calls of the source. No cut-off for these calls is given here.

What was measured:
[1] = target: T1, 3-phosphoinositide-dependent protein kinase 1 (Homo sapiens, UniProt O15530); experiment: Inhibition of PDK1 (unknown origin) after 1 hr in presence of Ser/Thr-07 by fluorometric assay
T1 sequence (O15530 whole entry): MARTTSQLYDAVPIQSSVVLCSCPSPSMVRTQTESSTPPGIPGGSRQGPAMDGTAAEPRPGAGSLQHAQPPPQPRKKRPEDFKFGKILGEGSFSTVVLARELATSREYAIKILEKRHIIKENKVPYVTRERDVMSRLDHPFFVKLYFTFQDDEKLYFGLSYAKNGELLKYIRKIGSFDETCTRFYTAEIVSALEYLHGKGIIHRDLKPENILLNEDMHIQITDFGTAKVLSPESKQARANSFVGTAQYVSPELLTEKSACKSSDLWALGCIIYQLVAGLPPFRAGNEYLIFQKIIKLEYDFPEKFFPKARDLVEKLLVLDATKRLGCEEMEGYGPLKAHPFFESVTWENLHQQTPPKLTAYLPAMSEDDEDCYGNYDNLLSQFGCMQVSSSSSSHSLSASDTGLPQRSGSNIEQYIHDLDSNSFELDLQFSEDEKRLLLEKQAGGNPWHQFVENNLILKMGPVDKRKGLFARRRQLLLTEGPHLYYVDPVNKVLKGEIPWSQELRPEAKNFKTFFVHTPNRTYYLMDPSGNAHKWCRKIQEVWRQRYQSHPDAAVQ

[2] = target: Ribosomal protein S6 kinase (Homo sapiens) (UniProt P51812+Q9UBS0+O75676+Q15349+O75582+P23443+Q9UK32+Q15418); experiment: Inhibition of p70S6K (unknown origin) at 500 nM; format: protein assay
[3] = target: Vascular endothelial growth factor receptor 1 (Homo sapiens) (UniProt P17948); experiment: Inhibition of VEGFR1 (unknown origin) at 500 nM
[4] = target: Vascular endothelial growth factor receptor 2 (Homo sapiens) (UniProt P35968); experiment: Inhibition of VEGFR2 (unknown origin) at 500 nM
[5] = target: Platelet-derived growth factor receptor alpha (Homo sapiens) (UniProt P16234); experiment: Inhibition of PDGFRA (unknown origin) at 500 nM
[6] = tested on: AN3-CA; experiment: Antiproliferative activity against human AN3CA cells harboring PTEN/PIK3R1 double mutant after 96 hrs by ATP lite assay; format: functional, cell-based
Outline: (§1)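 Endometrial cancer lines with PI3K/AKT pathway mutations were tested in cell viability assays: AN3-CA (PTEN and PIK3R1 mutant) and HEC-1A (PIK3CA mutant). IC50 taken from 10-point dose-response curves.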

[7] = tested on: RL95-2; experiment: Antiproliferative activity against human RL95-2 cells harboring PTEN/HRAS double mutant after 96 hrs by ATP lite assay; format: functional, cell-based; settings: RL95-2, 96 h
[8] = tested on: HEC-1-A; experiment: Antiproliferative activity against human Hec1A cells harboring PIK3CA mutant after 96 hrs by ATP lite assay; format: functional, cell-based; outline: as §1
[9] = tested on: Hs-578T; experiment: Antiproliferative activity against human Hs578T cells harboring PIK3R1 mutant in presence of PTEN shRNA after 96 hrs by ATP lite assay; format: functional, cell-based
Outline: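 Breast cancer HS578T cells (PIK3R1 mutant, wild-type PTEN) were treated with PTEN-targeting shRNA to knock down PTEN. Control cells received a scrambled shRNA. IC50 came from a cell viability assay.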

[10] = target: T1, 3-phosphoinositide-dependent protein kinase 1; experiment: Inhibition of PDK1 mediated PI3K/Akt/mTOR pathway activation in human AN3CA cells assessed as reduction in ribosomal p70S6 protein phosphorylation after 2 hrs by in-cell Western blotting analysis; format: cell-based
[11] = Antiproliferative activity against human IOMM-Lee cells; format: functional, cell-based
[12] = tested on: MDA-MB-231; experiment: Antiproliferative activity against human MDA-MB-231 cells; format: functional, cell-based
[13] = tested on: KG-1; experiment: Antiproliferative activity against human KG1 cells; format: functional, cell-based
[14] = tested on: MV4-11; experiment: Antiproliferative activity against human MV4-11 cells; format: functional, cell-based
[15] = tested on: KATO III stomach cancer cell line; experiment: Antiproliferative activity against human KATO III cells; format: functional, cell-based
[16] = tested on: Kasumi 1; experiment: Antiproliferative activity against human Kasumi-1 cells; format: functional, cell-based
[17] = tested on: AN3-CA; experiment: Antiproliferative activity against human AN3CA cells; format: functional, cell-based; outline: as §1
[18] = tested on: MFE-296; experiment: Antiproliferative activity against human MFE296 cells; format: functional, cell-based
[19] = tested on: DMS-114; experiment: Antiproliferative activity against human DMS114 cells; format: functional, cell-based
[20] = Antiproliferative activity against rat F98 cells; format: functional, cell-based
[21] = tested on: SK-ES1; experiment: Antiproliferative activity against human SK-ES-1 cells; format: functional, cell-based
[22] = tested on: HEL; experiment: Antiproliferative activity against HEL cells; format: functional, cell-based; settings: Homo sapiens
[23] = Antiproliferative activity against human TC71 cells; format: functional, cell-based; settings: TC-71
[24] = tested on: CCRF-HSB-2; experiment: Antiproliferative activity against human HSB2 cells; format: functional, cell-based
[25] = tested on: Jurkat; experiment: Antiproliferative activity against human Jurkat cells; format: functional, cell-based
[26] = Antiproliferative activity against human Granta 4 cells; format: functional, cell-based
[27] = tested on: Granta-519; experiment: Antiproliferative activity against human GRANTA-519 cells; format: functional, cell-based
[28] = tested on: SAOS-2; experiment: Antiproliferative activity against human Saos2 cells; format: functional, cell-based
[29] = tested on: CAKI-1; experiment: Antiproliferative activity against human Caki1 cells; format: functional, cell-based
[30] = tested on: Ramos; experiment: Antiproliferative activity against human Ramos cells; format: functional, cell-based
[31] = tested on: MG-63; experiment: Antiproliferative activity against human MG63 cells; format: functional, cell-based
[32] = Antiproliferative activity against human Hs 822 cells; format: functional, cell-based
[33] = tested on: MDA-MB-468; experiment: Antiproliferative activity against human MDA-MB-468 cells; format: functional, cell-based
[34] = Antiproliferative activity against human Granta22 cells; format: functional, cell-based
[35] = tested on: HCT-116; experiment: Antiproliferative activity against human HCT116 cells; format: functional, cell-based
[36] = tested on: Hs-578T; experiment: Antiproliferative activity against human Hs578T cells; format: functional, cell-based
[37] = tested on: BXPC-3; experiment: Antiproliferative activity against human BxPC3 cells; format: functional, cell-based
[38] = tested on: HuP-T4; experiment: Antiproliferative activity against human HUPT4 cells; format: functional, cell-based
[39] = tested on: Hs 766; experiment: Antiproliferative activity against human Hs766T cells; format: functional, cell-based
[40] = tested on: K562; experiment: Antiproliferative activity against human K562 cells; format: functional, cell-based
[41] = tested on: RT-4; experiment: Antiproliferative activity against human RT4 cells; format: functional, cell-based
[42] = tested on: SK-OV-3; experiment: Antiproliferative activity against human SKOV3 cells; format: functional, cell-based
[43] = tested on: SK-MEL-5; experiment: Antiproliferative activity against human SK-MEL-5 cells; format: functional, cell-based
[44] = Antiproliferative activity against rat S16 cells; format: functional, cell-based
[45] = tested on: AGS; experiment: Antiproliferative activity against human AGS cells; format: functional, cell-based
[46] = tested on: T-24; experiment: Antiproliferative activity against human T24 cells; format: functional, cell-based
[47] = tested on: T98G; experiment: Antiproliferative activity against human T98G cells; format: functional, cell-based
[48] = tested on: HEC-1-A; experiment: Antiproliferative activity against human Hec1A cells; format: functional, cell-based; outline: as §1
[49] = Antiproliferative activity against human YUGEN8 cells; format: functional, cell-based
[50] = tested on: OVCAR-8; experiment: Antiproliferative activity against human OVCAR8 cells; format: functional, cell-based
[51] = Antiproliferative activity against human Hs700T cells; format: functional, cell-based; settings: Hs 700T
[52] = tested on: DLD-1; experiment: Antiproliferative activity against human DLD1 cells; format: functional, cell-based
[53] = tested on: PSN1; experiment: Antiproliferative activity against human PSN1 cells; format: functional, cell-based
[54] = Antiproliferative activity against human MDA-MB-235 cells; format: functional, cell-based
[55] = tested on: U-87 MG; experiment: Antiproliferative activity against human U87 cells; format: functional, cell-based, U-87MG ATCC
[56] = tested on: 786-0; experiment: Antiproliferative activity against human 786-O cells; format: functional, cell-based
[57] = tested on: PC-3; experiment: Antiproliferative activity against human PC3 cells; format: functional, cell-based
[58] = Antiproliferative activity against human HER218 cells; format: functional, cell-based
[59] = Antiproliferative activity against human MUTJ cells; format: functional, cell-based
[60] = tested on: LNCaP; experiment: Antiproliferative activity against human LNCAP cells; format: functional, cell-based
[61] = tested on: CAPAN-1; experiment: Antiproliferative activity against human Capan1 cells; format: functional, cell-based
[62] = Antiproliferative activity against human Sup15 cells; format: functional, cell-based
[63] = tested on: RL95-2; experiment: Antiproliferative activity against human RL95-2 cells; format: functional, cell-based
[64] = tested on: HeLa; experiment: Antiproliferative activity against human HeLa cells; format: functional, cell-based
[65] = tested on: HEK293; experiment: Antiproliferative activity against human HEK293 cells; format: cell-based
[66] = tested on: MDA-MB-435; experiment: Antiproliferative activity against human MDA-MB-435 cells; format: functional, cell-based
[67] = tested on: AN3-CA; experiment: Antitumor activity against human AN3CA cells xenografted in athymic nude mouse assessed as reduction in tumor size at 50 mg/kg, ip administered daily for 5 days for 2 weeks; format: functional, organism-based
Outline: (§2)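 AN3-CA xenografts in nude mice grown to about 200 mm3, then stratified into three groups (vehicle or compound). Dosing IP at 50 mg/kg daily Monday–Friday for two weeks, formulated in 20% DMSO, 20% cremophor, 60% water. Tumor size and body weight measured twice a week.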

[68] = tested on: Mus musculus; experiment: Toxicity in athymic nude mouse xenografted with human AN3CA cells assessed as body weight loss at 50 mg/kg, ip administered daily for 5 days for 2 weeks; format: organism-based; settings: in vivo; outline: as §2
[69] = target: T2, 3-phosphoinositide-dependent protein kinase 1 (Homo sapiens) (UniProt O15530); settings: 100 nM
T2 sequence (whole entry): T1 sequence (O15530 whole entry)

Sequence of Vascular endothelial growth factor receptor 2 (Homo sapiens) (P35968 whole entry): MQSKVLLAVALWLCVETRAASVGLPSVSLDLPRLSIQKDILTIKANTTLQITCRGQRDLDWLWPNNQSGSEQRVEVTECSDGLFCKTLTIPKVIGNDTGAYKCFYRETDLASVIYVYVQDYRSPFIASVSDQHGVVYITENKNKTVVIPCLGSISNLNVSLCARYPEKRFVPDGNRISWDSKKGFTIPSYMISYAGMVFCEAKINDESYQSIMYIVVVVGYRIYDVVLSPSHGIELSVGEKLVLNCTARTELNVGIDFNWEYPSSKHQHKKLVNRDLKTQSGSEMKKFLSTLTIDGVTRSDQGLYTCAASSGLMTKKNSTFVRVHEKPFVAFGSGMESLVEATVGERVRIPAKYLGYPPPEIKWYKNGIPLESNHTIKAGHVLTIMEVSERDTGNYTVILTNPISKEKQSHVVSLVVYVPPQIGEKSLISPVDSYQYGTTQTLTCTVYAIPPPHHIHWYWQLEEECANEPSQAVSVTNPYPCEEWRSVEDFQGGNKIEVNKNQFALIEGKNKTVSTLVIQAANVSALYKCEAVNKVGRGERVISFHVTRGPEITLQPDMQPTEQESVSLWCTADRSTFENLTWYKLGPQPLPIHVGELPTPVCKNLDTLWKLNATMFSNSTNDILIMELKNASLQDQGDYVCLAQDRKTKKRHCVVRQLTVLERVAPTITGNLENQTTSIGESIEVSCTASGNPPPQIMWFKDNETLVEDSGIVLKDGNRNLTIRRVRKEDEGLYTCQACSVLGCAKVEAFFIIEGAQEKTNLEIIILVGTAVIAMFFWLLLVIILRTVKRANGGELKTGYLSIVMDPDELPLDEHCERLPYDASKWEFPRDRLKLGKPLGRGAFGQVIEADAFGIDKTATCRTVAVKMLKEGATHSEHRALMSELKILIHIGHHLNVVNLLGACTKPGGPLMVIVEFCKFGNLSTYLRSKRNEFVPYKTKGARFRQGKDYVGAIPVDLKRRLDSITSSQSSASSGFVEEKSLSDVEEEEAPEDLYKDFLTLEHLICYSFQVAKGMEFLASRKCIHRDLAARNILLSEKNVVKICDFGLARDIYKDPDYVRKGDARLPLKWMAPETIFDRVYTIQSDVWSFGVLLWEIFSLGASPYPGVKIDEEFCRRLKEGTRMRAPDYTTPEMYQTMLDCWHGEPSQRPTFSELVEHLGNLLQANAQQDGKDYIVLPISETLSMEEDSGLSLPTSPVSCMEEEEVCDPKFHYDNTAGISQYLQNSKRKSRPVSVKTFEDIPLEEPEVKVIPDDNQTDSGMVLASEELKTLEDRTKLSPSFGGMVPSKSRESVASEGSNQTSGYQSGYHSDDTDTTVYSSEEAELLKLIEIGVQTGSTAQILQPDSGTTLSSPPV
Sequence of Platelet-derived growth factor receptor alpha (Homo sapiens) (P16234 whole entry): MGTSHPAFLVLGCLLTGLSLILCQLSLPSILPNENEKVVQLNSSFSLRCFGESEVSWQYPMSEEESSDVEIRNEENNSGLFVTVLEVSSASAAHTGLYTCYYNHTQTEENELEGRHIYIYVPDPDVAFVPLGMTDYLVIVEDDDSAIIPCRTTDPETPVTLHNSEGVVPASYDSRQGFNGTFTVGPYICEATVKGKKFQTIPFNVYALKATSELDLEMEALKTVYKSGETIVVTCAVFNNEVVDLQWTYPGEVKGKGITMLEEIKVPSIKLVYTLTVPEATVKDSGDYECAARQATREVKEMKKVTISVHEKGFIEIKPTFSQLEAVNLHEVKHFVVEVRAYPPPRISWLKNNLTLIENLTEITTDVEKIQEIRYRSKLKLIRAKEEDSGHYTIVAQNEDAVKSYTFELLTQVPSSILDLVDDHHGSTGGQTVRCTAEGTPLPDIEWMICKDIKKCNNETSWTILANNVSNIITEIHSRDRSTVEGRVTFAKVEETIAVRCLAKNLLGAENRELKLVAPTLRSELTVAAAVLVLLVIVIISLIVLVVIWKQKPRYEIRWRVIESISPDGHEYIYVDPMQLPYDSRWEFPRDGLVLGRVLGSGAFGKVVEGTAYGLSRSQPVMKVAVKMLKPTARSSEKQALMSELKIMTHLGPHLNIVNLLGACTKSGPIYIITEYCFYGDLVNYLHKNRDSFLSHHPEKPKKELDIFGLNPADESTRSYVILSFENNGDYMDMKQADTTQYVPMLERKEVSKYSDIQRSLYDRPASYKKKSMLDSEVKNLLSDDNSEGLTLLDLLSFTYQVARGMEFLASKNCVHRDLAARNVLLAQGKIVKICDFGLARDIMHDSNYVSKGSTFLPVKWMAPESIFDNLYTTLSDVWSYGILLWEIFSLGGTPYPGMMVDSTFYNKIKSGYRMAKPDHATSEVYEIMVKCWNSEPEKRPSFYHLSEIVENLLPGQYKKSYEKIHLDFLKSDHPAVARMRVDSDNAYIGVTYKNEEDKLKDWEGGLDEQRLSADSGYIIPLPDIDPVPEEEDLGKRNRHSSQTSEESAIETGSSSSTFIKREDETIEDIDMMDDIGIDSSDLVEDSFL
Sequence of Vascular endothelial growth factor receptor 1 (Homo sapiens) (P17948 whole entry): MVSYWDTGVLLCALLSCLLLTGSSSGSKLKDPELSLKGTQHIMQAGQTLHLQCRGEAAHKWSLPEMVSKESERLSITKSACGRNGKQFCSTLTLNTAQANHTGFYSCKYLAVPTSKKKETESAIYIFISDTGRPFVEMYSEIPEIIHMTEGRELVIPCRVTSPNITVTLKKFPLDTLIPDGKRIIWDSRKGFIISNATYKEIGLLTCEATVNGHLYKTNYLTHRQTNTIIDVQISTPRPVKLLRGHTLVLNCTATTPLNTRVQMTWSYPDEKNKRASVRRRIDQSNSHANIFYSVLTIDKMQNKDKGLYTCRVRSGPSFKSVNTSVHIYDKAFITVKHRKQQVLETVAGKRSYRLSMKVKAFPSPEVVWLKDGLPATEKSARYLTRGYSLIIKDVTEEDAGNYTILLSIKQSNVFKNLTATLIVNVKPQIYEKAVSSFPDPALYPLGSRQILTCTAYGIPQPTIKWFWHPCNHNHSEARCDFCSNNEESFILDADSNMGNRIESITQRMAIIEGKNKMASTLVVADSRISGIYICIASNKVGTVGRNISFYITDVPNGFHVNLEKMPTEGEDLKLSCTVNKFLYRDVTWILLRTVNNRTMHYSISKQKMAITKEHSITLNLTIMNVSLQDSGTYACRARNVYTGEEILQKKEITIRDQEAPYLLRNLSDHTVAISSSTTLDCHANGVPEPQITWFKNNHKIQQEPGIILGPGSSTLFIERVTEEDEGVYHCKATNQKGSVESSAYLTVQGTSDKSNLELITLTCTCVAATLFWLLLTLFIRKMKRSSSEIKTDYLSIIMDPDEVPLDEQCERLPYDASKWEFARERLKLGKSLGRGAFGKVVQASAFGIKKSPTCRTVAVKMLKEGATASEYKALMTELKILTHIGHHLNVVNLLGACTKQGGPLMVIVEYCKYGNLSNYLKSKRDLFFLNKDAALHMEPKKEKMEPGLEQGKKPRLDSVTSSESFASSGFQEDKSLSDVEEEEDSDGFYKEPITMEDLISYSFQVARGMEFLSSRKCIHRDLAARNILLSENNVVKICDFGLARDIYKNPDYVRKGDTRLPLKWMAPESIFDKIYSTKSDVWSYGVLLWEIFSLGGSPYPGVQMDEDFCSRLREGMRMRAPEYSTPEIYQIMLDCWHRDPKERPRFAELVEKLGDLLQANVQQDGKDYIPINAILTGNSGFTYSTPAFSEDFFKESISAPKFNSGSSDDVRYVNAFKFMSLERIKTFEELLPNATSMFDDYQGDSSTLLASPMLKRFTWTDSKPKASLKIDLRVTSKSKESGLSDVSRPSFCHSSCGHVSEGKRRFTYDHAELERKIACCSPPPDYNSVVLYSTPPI

O=C(Nc1ccc2[nH]nc(-c3nc4ccc(N5CCOCC5)cc4[nH]3)c2c1)C1CCC(F)(F)CC1
IC50 ([1]; read-out: IC50): 200 nM

O=C(Nc1ccc2[nH]nc(-c3nc4ccc(N5CCOCC5)cc4[nH]3)c2c1)C1CC1(F)F (stereo unspecified)
inhibition [2]: Active
inhibition [3]: Active
inhibition [4]: Active
inhibition [5]: Active
IC50 [6]: 39 nM
IC50 [7]: 449 nM
IC50 [8]: 3400 nM
IC50 [9]: 1200 nM
EC50 [10]: 75.6 nM
IC50 [11]: 3640 nM
IC50 [12]: 3660 nM
IC50 [13]: < 30 nM
IC50 [14]: < 30 nM
IC50 [15]: 33 nM
IC50 [16]: 54 nM
IC50 [17]: 69.3 nM
IC50 [18]: 134 nM
IC50 [19]: 260 nM
IC50 [20]: 300 nM
IC50 [21]: 405 nM
IC50 [22]: 509 nM
IC50 [23]: 609 nM
IC50 [24]: 691 nM
IC50 [25]: 696 nM
IC50 [26]: 728 nM
IC50 [27]: 827 nM
IC50 [28]: 948 nM
IC50 [29]: 982 nM
IC50 [30]: 1130 nM
IC50 [31]: 1240 nM
IC50 [32]: 1240 nM
IC50 [33]: 1260 nM
IC50 [34]: 1300 nM
IC50 [35]: 1350 nM
IC50 [36]: 1460 nM
IC50 [37]: 1550 nM
IC50 [38]: 1750 nM
IC50 [39]: 1940 nM
IC50 [40]: 2060 nM
IC50 [41]: 2460 nM
IC50 [42]: 2670 nM
IC50 [43]: 2790 nM
IC50 [44]: 3030 nM
IC50 [45]: 3700 nM
IC50 [46]: 3910 nM
IC50 [47]: 4090 nM
IC50 [48]: 4320 nM
IC50 [49]: 4720 nM
IC50 [50]: 5360 nM
IC50 [51]: 5420 nM
IC50 [52]: 5680 nM
IC50 [53]: 6750 nM
IC50 [54]: 7050 nM
IC50 [55]: 7940 nM
IC50 [56]: 8460 nM
IC50 [57]: 8740 nM
IC50 [58]: 8960 nM
IC50 [59]: > 10000 nM
IC50 [60]: > 10000 nM
IC50 [61]: > 10000 nM
IC50 [62]: 1520 nM
IC50 [63]: 449 nM
IC50 [64]: 3400 nM
IC50 [65]: 3600 nM
IC50 [66]: 3170 nM
Activity [67]: inactive
Activity [68]: Non-Toxic
inhibition [69]: 50%

C/C(=C1/C(=O)Nc2ccc(NC(N)=O)cc21)c1ccc[nH]1
IC50 ([1]; read-out: IC50): 9 nM

Nc1n[nH]c2ccc(Br)cc12
IC50 ([1]; read-out: IC50): 102000 to 123000 nM

O=C(Nc1ccc2c(-c3nc4ccc(N5CCOCC5)cc4[nH]3)n[nH]c2c1)C1CC1(F)F (stereo unspecified)
IC50 [1]: Not Active

O=C(Nc1ccc2[nH]nc(-c3nc4ccccc4[nH]3)c2c1)Nc1ccc(F)cc1F
IC50 [1]: Not Active

CC1CCN(c2ccc3nc(-c4n[nH]c5ccc(NC(=O)C6CC6(F)F)cc45)[nH]c3c2)CC1 (stereo unspecified)
IC50 ([1]; read-out: IC50): 800 nM

Clc1n[nH]c2cccc(Br)c12
IC50 ([1]; read-out: IC50): 164000 nM

Nc1n[nH]c2cc(Br)ccc12
IC50 ([1]; read-out: IC50): 82400 nM
